Data from ChEMBL document CHEMBL5505965 (Eur J Med Chem, 2024).
Converted amounts (≈) assume the structure as drawn.

What was measured:
[1] = Inhibition of NDM1 (unknown origin)
Escherichia coli [2] = test: Synergistic anti-bacterial activity Escherichia coli E.cloni MP30-63 expressing blaNDM- gene assessed as decrease in meropenem MIC at 500 uM; type: functional
Escherichia coli [3] = test: Synergistic anti-bacterial activity Escherichia coli E.cloni MP30-57 expressing blaVIM- gene assessed as fold reduction in meropenem MIC at 500 uM; type: functional
Escherichia coli [4] = test: Synergistic anti-bacterial activity Escherichia coli E.cloni MP30-58 expressing blaIMP- gene assessed as decrease in meropenem MIC at 500 uM; type: functional
Escherichia coli [5] = test: Synergistic anti-bacterial activity Escherichia coli E.cloni MP30-57 expressing blaVIM- gene assessed as decrease in meropenem MIC at 500 uM; type: functional
Escherichia coli [6] = test: Synergistic anti-bacterial activity Escherichia coli E.cloni MP30-58 expressing blaIMP- gene assessed as fold reduction in meropenem MIC at 500 uM; type: functional
Escherichia coli [7] = test: Synergistic anti-bacterial activity Escherichia coli E.cloni MP30-63 expressing blaNDM- gene assessed as fold reduction in meropenem MIC at 500 uM; type: functional
Escherichia coli [8] = test: Anti-bacterial activity against Escherichia coli E.cloni MP21-05 assessed as decrease in bacterial growth; type: functional
Escherichia coli [9] = test: Anti-bacterial activity against Escherichia coli E.cloni MP30-57 expressing blaVIM- gene assessed as decrease in bacterial growth; type: functional
In short: (§1)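 Test compound held at a fixed 500 μM in E. coli producing the B1 metallo-β-lactamase (NDM-1, VIM-2 or IMP-26). Growth was checked with the compound alone and in combination with meropenem. Read-out was the meropenem MIC (mg/L) and its fold reduction.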

Escherichia coli [10] = test: Anti-bacterial activity against Escherichia coli E.cloni MP30-58expressing blaIMP- gene assessed as decrease in bacterial growth; type: functional; in short: as §1
Escherichia coli [11] = test: Anti-bacterial activity against Escherichia coli E.cloni MP30-63 expressing blaNDM- gene assessed as decrease in bacterial growth; type: functional; in short: as §1

Row | IC50 [1] | SMILES | other results
1 | > 500 µM | C[C@@H](CS)C(=O)N1CCC[C@H]1C(=O)O | –
2 | 6.1 µM | O=C(O)[C@@H]1CCCN1C(=O)[C@@H](CS)C(F)(F)F | MIC (Escherichia coli [2]): 4 µg/mL; fold change (FC) (Escherichia coli [3]): 8; MIC (Escherichia coli [4]): 0.25 µg/mL; MIC (Escherichia coli [5]): 0.06 µg/mL; fold change (FC) (Escherichia coli [6]): 8
3 | 60 µM | O=C(O)[C@@H]1CCCN1C(=O)[C@H](CS)C(F)(F)F | –
4 | 22 µM | O=C(CC(S)C(F)(F)F)Nc1ccccc1 (configuration not stated) | –
5 | > 300 µM | O=C(O)[C@H]1CCCN1C(=O)CC(S)C(F)(F)F (some centres not stated) | –
6 | 3.2 µM | O=C(O)[C@H]1CCCCN1C(=O)C(CS)C(F)(F)F (some centres not stated) | MIC (Escherichia coli [2]): 0.5 µg/mL; fold change (FC) (Escherichia coli [7]): 32; MIC (Escherichia coli [4]): 0.5 µg/mL; MIC (Escherichia coli [5]): 0.125 µg/mL
7 | 37 µM | O=C(O)[C@@H]1CCCN1C(=O)C(CS)C(F)(F)F (some centres not stated) | –
8 | 75 µM | O=C(NCc1ccccc1)[C@@H](CS)C(F)(F)F | –
9 | 3.4 µM | O=C(Nc1ccccc1)C(CS)C(F)(F)F (configuration not stated) | –
10 | 5.6 µM | O=C(CC(S)C(F)(F)F)Nc1ccc(C(=O)O)cc1 (configuration not stated) | –
11 | 0.3 µM | O=C(O)[C@H]1CCCN1C(=O)[C@@H](CS)C(F)(F)F | MIC (Escherichia coli [2]): 4 µg/mL; MIC (Escherichia coli [4]): 4 µg/mL; MIC (Escherichia coli [5]): 0.25 µg/mL
12 | 4.5 µM | O=C(O)[C@H]1CCCN1C(=O)[C@H](CS)C(F)(F)F | –
13 | 2.2 µM | O=C(O)C1CCN(C(=O)C(CS)C(F)(F)F)CC1 (configuration not stated) | MIC (Escherichia coli [2]): 1 µg/mL; fold change (FC) (Escherichia coli [7]): 32; MIC (Escherichia coli [4]): 2 µg/mL; MIC (Escherichia coli [5]): 0.125 µg/mL
14 | 65 µM | O=C(O)c1ccc(CNC(=O)C(CS)C(F)(F)F)cc1 (configuration not stated) | –
15 | > 300 µM | O=C(O)[C@@H]1CCCN1C(=O)CC(S)C(F)(F)F (some centres not stated) | –
16 | > 300 µM | O=C(CC(S)C(F)(F)F)NCc1ccccc1 (configuration not stated) | –
17 | > 300 µM | O=C(CC(S)C(F)(F)F)NCc1ccc(C(=O)O)cc1 (configuration not stated) | –
18 | > 300 µM | O=C(O)C1CCN(C(=O)CC(S)C(F)(F)F)CC1 (configuration not stated) | –
19 | 10 µM | O=C(NCc1ccccc1)[C@H](CS)C(F)(F)F | –
20 | 145 µM | O=C(O)[C@H]1CCCCN1C(=O)CC(S)C(F)(F)F (some centres not stated) | –
21 | 64 µM | C[C@@H](CS)C(=O)N1CCC[C@@H]1C(=O)O | –
22 | 20 µM | O=C(NCc1ccccc1)C(CS)C(F)(F)F (racemic) | –
23 | – | C[C@@H](O)[C@H]1C(=O)N2C(C(=O)O)=C(S[C@@H]3CN[C@H](C(=O)N(C)C)C3)[C@H](C)[C@H]12 [MEROPENEM] | MIC (Escherichia coli [8]): 0.03 µg/mL (≈ 0.0782 µM); MIC (Escherichia coli [9]): 0.5 µg/mL (≈ 1.3 µM); MIC (Escherichia coli [10]): 2 µg/mL (≈ 5.22 µM); MIC (Escherichia coli [11]): 32 µg/mL (≈ 83.4 µM)
